Laboratory results as given in ChEMBL document CHEMBL1128527, “Modification of receptor selectivity and functional activity in cholecystokinin peptoid ligands” (J Med Chem, 1995).
Values belong to the compound of their own block, whether it stands above or below them. The source made the active and inactive calls. The calls are words filed in the database; no cut-off is given here. Numbered stars: 1 amine (or outer) side, 2 acyl side, 3 side chain; on linkers, the order of the positions; unused ones are H or OH. Square brackets hold non-standard residues; d marks the D form. Side chains are listed from the residue outwards. Peptide text beside a SMILES is read from it. * marks the point of attachment. NMeF = CN[C@@H](Cc1ccccc1)C(=O)O; NH(2-Me-phenyl) = Cc1ccccc1N*; CO = O=C([*:1])[*:2]

Legend:
Cavia porcellus [1] = organism: Cavia porcellus; experiment: mCCK-8 contraction induced by 30 uM in vitro, normalized to CCK-8 (1 uM); assay type: functional
Outline: (§1)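 Isolated guinea pig gallbladder. Contraction produced by test compound at 30 μM is expressed relative to CCK-8 (1 μM).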

[2] = target: T1, Cholecystokinin receptor type A (Homo sapiens, UniProt P32238); experiment: In vitro displacement of [125I]BH-CCK-8 from cDNA of human Cholecystokinin type A receptor expressed in CHO-K1 cells; assay type: cell-based
T1 sequence (P32238 whole entry): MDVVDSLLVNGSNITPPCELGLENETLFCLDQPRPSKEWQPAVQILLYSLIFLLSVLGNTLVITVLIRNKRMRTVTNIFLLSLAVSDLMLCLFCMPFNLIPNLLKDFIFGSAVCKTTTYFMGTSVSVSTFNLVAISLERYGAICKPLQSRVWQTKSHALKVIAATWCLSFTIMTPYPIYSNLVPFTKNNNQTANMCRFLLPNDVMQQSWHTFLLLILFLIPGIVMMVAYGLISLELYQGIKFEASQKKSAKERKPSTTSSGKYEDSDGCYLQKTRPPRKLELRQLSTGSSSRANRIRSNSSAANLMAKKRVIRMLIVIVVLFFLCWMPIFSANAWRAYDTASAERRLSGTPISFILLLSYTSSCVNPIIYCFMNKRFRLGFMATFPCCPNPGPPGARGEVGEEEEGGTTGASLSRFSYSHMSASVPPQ

Cavia porcellus [3] = organism: Cavia porcellus; experiment: mCCK-8 contraction induced by 30 uM in vitro, normalized to CCK-8 (1 uM); IA ='inactive'; assay type: functional; outline: as §1
[4] = target: T2, Gastrin/cholecystokinin type B receptor (Homo sapiens, UniProt P32239)
T2 sequence (P32239 whole entry): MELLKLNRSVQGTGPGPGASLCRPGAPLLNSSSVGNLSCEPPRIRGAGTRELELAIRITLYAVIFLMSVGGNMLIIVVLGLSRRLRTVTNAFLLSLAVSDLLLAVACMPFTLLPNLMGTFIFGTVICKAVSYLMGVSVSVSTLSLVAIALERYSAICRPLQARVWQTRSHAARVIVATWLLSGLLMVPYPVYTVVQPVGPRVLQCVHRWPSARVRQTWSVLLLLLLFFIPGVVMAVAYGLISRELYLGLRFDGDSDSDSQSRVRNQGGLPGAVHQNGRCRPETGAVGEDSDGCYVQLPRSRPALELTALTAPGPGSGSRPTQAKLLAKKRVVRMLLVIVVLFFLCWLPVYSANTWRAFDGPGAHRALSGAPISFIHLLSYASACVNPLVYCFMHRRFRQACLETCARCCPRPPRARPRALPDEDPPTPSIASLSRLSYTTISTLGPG

[5] = target: T2, Gastrin/cholecystokinin type B receptor; experiment: Compound was evaluated for the [Ca2+] mobilization innstably transfected CHO-K1 cell lines expressing human Cholecystokinin type B receptor; assay type: cell-based
Cavia porcellus [6] = organism: Cavia porcellus; experiment: In vitro concentration required to induce contraction of isolated GPGB; assay type: functional
Outline: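 Isolated guinea pig gallbladder contraction. pEC50 (−log EC50 ± SD) assayed in triplicate.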

Rattus norvegicus [7] = experiment: Compound was evaluated for the dose(ip) required to achieve half-maximal inhibition of feeding at 30 min in rats.; assay type: functional; conditions: 0.5 h
Outline: (§2)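 Male Long-Evans rats (225–300 g) conditioned 2 weeks to a liquid diet. Animals fasted 100 min, then given test compound ip in propylene glycol (1 mL/kg) followed at once by an oral saline preload (8 mL/kg). Diet offered 20 min later and intake measured at 30 min. ED50 is the dose giving half-maximal inhibition; 8–10 rats per dose, normalized to each rat's pretreatment-day response.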

Rattus norvegicus [8] = experiment: Compound was evaluated for the maximal reduction in feeding achieved at 1 uM/kg dose(ip); assay type: functional
Outline: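 Conditioned male Long-Evans rats fasted 100 min, dosed ip at 1 μmol/kg in propylene glycol (1 mL/kg), then given an oral saline preload (0.9%, 8 mL/kg). Liquid diet offered 20 min later. Maximal reduction of feeding is the mean of 8–10 animals, normalized to the vehicle pretreatment-day intake.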

[9] = target: T1, Cholecystokinin receptor type A; experiment: Compound was evaluated for the [Ca2+] mobilization innstably transfected CHO-K1 cell lines expressing human Cholecystokinin type A receptor; assay type: cell-based
[10] = target: T3, Gastrin/cholecystokinin type B receptor (Homo sapiens) (UniProt P32239)
T3 sequence (whole entry): T2 sequence (P32239 whole entry)

Cavia porcellus [11] = organism: Cavia porcellus; experiment: The compound was evaluated for contraction as % of CCK-8 maximum against Cholecystokinin type A receptor in guinea pig gallbladder
Cavia porcellus [12] = organism: Cavia porcellus; experiment: mCCK-8 contraction induced by 30 uM in vitro, normalized to CCK-8 (1 uM); IA = 'inactive'; assay type: functional; outline: as §1
Cavia porcellus [13] = organism: Cavia porcellus; experiment: The compound was evaluated for the pKB, single dose pA2 against Cholecystokinin type A receptor in guinea pig gallbladder; assay type: functional
Outline: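 Isolated guinea pig gallbladder. Antagonism against CCK-8 is expressed as pKB, a single-dose pA2.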

Rattus norvegicus [14] = experiment: The compound was evaluated for the dose(ip) required to achieve half-maximal inhibition of feeding at 30 min in rats; assay type: functional; conditions: 0.5 h; outline: as §2
Rattus norvegicus [15] = experiment: The compound was evaluated for the maximal reduction in feeding achieved at 1 uM/kg dose(ip); assay type: functional; conditions: in the assay text read “0.5 umol/kg” for “1 uM/kg”
Rattus norvegicus [16] = experiment: Compound was evaluated for the dose(ip) required to achieve half-maximal inhibition of feeding at 30 min in rats; assay type: functional; conditions: 0.5 h; outline: as §2
[17] = target: T4, Cholecystokinin receptor type A (Cavia porcellus) (UniProt Q63931); experiment: The compound was evaluated for the contraction as % of CCK-8 maximum against Cholecystokinin type A receptor in guinea pig gallbladder
T4 sequence (whole entry): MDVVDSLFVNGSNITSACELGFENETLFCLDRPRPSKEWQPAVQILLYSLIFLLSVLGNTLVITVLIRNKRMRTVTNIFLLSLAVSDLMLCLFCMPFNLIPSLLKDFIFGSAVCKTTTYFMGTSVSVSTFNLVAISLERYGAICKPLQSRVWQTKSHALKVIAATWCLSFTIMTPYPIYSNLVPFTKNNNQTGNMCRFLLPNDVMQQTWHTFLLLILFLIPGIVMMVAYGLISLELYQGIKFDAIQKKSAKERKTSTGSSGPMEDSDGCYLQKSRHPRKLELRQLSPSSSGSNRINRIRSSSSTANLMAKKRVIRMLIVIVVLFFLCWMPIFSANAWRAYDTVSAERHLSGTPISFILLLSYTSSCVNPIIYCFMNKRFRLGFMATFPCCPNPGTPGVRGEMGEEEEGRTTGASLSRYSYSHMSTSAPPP

Compound: C[C@](Cc1c[nH]c2ccccc12)(NC(=O)OC1[C@H]2C[C@@H]3C[C@@H](C[C@H]1C3)C2)C(=O)NC[C@H](NC(=O)CCC(=O)O)c1ccccc1 (stereo not given in full) [CI-988]
Activity (Cavia porcellus [1]): 24%

IC50 [2]: 0.724 µM
IC50 [4]: 7.08 µM
Compound: Cc1ccccc1NC(=O)NCCCC[C@@H](CNC(=O)CCC(=O)O)NC(=O)[C@](C)(Cc1c[nH]c2ccccc12)NC(=O)OC1C2CC3CC(C2)CC1C3 (stereo not given in full)
Activity (Cavia porcellus [3]): inactive

EC50 [5]: 2.51 µM
IC50 [2]: 0.012 µM
EC50 (Cavia porcellus [6]): 0.0275 µM
EC50 [9]: 0.00316 µM
IC50 [4]: 0.02 µM
pKB [10]: 7.7
Compound: Cc1ccccc1NC(=O)NCCCC[C@H](CNC(=O)[C@@](C)(Cc1c[nH]c2ccccc12)NC(=O)OC1C2CC3CC(C2)CC1C3)NC(=O)CCC(=O)O (stereo not given in full)
ED50 (Rattus norvegicus [7]): 0.03 µmol/kg
Max inhibition (Rattus norvegicus [8]): 59%
contraction, % of CCK-8 max (Cavia porcellus [11]): 72%

IC50 [2]: 0.0603 µM
IC50 [4]: 0.224 µM
Compound: Cc1ccccc1NC(=O)NCCCC[C@@H](CNC(=O)CCC(=O)O)NC(=O)[C@@](C)(Cc1c[nH]c2ccccc12)NC(=O)OC1C2CC3CC(C2)CC1C3 (stereo not given in full)
Activity (Cavia porcellus [12]): inactive
pKB (Cavia porcellus [13]): 7

Compound: CSCC[C@H](NC(=O)[C@H](Cc1ccc(OS(=O)(=O)O)cc1)NC(=O)[C@@H](N)CC(=O)O)C(=O)NCC(=O)N[C@@H](Cc1c[nH]c2ccccc12)C(=O)N[C@@H](CCSC)C(=O)N[C@@H](CC(=O)O)C(=O)N[C@@H](Cc1ccccc1)C(N)=O [SINCALIDE]
Activity (Cavia porcellus [1]): 100%
ED50 (Rattus norvegicus [14]): 0.027 µmol/kg
max inhibition (Rattus norvegicus [15]): 95%

IC50 [2]: 0.229 µM
EC50 (Cavia porcellus [6]): 0.832 µM
IC50 [4]: 0.178 µM
Compound: Cc1ccccc1NC(=O)NCCCC[C@H](CNC(=O)[C@](C)(Cc1c[nH]c2ccccc12)NC(=O)OC1C2CC3CC(C2)CC1C3)NC(=O)CCC(=O)O (stereo not given in full)
contraction, % of CCK-8 max (Cavia porcellus [11]): 83%

IC50 [2]: 0.02 µM
EC50 (Cavia porcellus [6]): 0.00158 µM
EC50 [9]: 0.00398 µM
contraction, % of CCK-8 max [17]: 105%
Compound: CC(=O)N[C@@H](Cc1c[nH]c2ccccc12)C(=O)N[C@@H](CCCCNC(=O)Nc1ccccc1C)C(=O)N[C@@H](CC(=O)O)C(=O)N(C)[C@@H](Cc1ccccc1)C(N)=O (Ac-WK([CO-NH(2-Me-phenyl)])D[NMeF]-NH2)
ED50 (Rattus norvegicus [16]): 0.01 µmol/kg
max inhibition (Rattus norvegicus [8]): 67%
